Experiments:
[1] = Inhibition of Trypanosoma brucei LeuRS preincubated for 20 mins prior to reaction initiation by aminoacylation assay
Summary of the method: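 Enzyme, compound, tRNA and 0.003 mCi/mL [¹⁴C]-leucine were incubated 20 min at 37 °C, then 4 mM ATP was added to start the reaction. Precipitated [¹⁴C]-Leu-tRNA^Leu on dried filter paper was measured by scintillation counting.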

[2] = Inhibition of Staphylococcus aureus LeuRS
[3] = Inhibition of human LeuRS
[4] = Inhibition of Escherichia coli LeuRS

SMILES | IC50 [1] [µM] | also measured
COc1ccc(C(=O)C2=C(O)C(=O)N(CCc3c[nH]c4ccccc34)C2c2ccc(C(C)C)cc2)cc1 (stereo unspecified) | 90.5 | –
COc1ccc(C(=O)C2=C(O)C(=O)N(CCc3c[nH]c4ccccc34)C2c2cccc(F)c2)cc1 (stereo unspecified) | 170 | –
COc1ccc(C(=O)C2=C(O)C(=O)N(CCc3c[nH]c4ccccc34)C2c2ccccc2F)cc1 (stereo unspecified) | 269 | –
COc1ccc(C(=O)C2=C(O)C(=O)N(CCc3c[nH]c4ccccc34)C2c2ccc(F)cc2)cc1 (stereo unspecified) | 64.7 | –
COc1ccc(C(=O)C2=C(O)C(=O)N(CCc3c[nH]c4ccccc34)C2c2ccccc2Cl)cc1 (stereo unspecified) | 125 | –
COc1ccc(C(=O)C2=C(O)C(=O)N(CCc3c[nH]c4ccccc34)C2c2ccc(Cl)cc2)cc1 (stereo unspecified) | 86.9 | –
COc1ccc(C(=O)C2=C(O)C(=O)N(CCc3c[nH]c4ccccc34)C2c2ccccc2)cc1 (stereo unspecified) | 260 | –
COc1ccc(C(=O)C2=C(O)C(=O)N(CCc3c[nH]c4ccccc34)C2c2ccc(C)cc2)cc1 (stereo unspecified) | 117 | –
CCc1ccc(C2C(C(=O)c3ccc(OC)cc3)=C(O)C(=O)N2CCc2c[nH]c3ccccc23)cc1 (stereo unspecified) | 71.4 | –
COc1ccc(C(=O)C2=C(O)C(=O)N(CCc3c[nH]c4ccccc34)C2c2ccc(OC)cc2)cc1 (stereo unspecified) | 334 | –
COc1ccc(C(=O)C2=C(O)C(=O)N(CCc3c[nH]c4ccccc34)C2c2ccccc2OC)cc1 (stereo unspecified) | 190 | –
COc1ccccc1C1C(C(=O)c2ccc(Cl)cc2)=C(O)C(=O)N1CCc1c[nH]c2ccccc12 (stereo unspecified) | 107 | –
O=C(C1=C(O)C(=O)N(CCc2c[nH]c3ccccc23)C1c1cccc(O)c1)c1ccc(Cl)cc1 (stereo unspecified) | 588 | –
O=C(C1=C(O)C(=O)N(CCc2c[nH]c3ccccc23)C1c1ccc(Cl)cc1)c1ccc(F)cc1 (stereo unspecified) | > 1000 | –
O=C(C1=C(O)C(=O)N(CCc2c[nH]c3ccccc23)C1c1ccccc1)c1ccc(F)cc1 (stereo unspecified) | > 1000 | –
O=C(C1=C(O)C(=O)N(CCc2c[nH]c3ccccc23)C1c1cccc(F)c1)c1ccccc1 (stereo unspecified) | > 1000 | –
CCc1ccc(C2C(C(=O)c3ccc(OC)cc3)=C(O)C(=O)N2CCCNC(=O)OC(C)(C)C)cc1 (stereo unspecified) | 269 | –
CCc1ccc(C2C(C(=O)c3ccc(OC)cc3)=C(O)C(=O)N2c2ccc(CNC(=O)OC(C)(C)C)cc2)cc1 (stereo unspecified) | 102 | –
CCc1ccc(C2C(C(=O)c3ccc(OC)cc3)=C(O)C(=O)N2CCCNC(=O)CC(C)C)cc1 (stereo unspecified) | > 1000 | –
CCc1ccc(C2C(C(=O)c3ccc(OC)cc3)=C(O)C(=O)N2Cc2ccc3c(c2)OCO3)cc1 (stereo unspecified) | 174 | –
CCc1ccc(C2C(C(=O)c3ccc(OC)cc3)=C(O)C(=O)N2Cc2ccc(C(=O)O)cc2)cc1 (stereo unspecified) | 656 | –

SMILES | IC50 [1] [µM] | also measured
CCc1ccc(C2C(C(=O)c3ccc(OC)cc3)=C(O)C(=O)N2CCCn2ccnc2)cc1 (stereo unspecified) | 716 | –
CCc1ccc(C2C(C(=O)c3ccc(OC)cc3)=C(O)C(=O)N2CCCN)cc1 (stereo unspecified) | > 1000 | –
CCc1ccc(C2C(C(=O)c3ccc(OC)cc3)=C(O)C(=O)N2c2ccc(CN)cc2)cc1 (stereo unspecified) | > 1000 | –
COc1ccc(C(=O)C2=C(O)C(=O)N(CCc3c[nH]c4ccccc34)C2c2ccc(C(F)(F)F)cc2)cc1 (stereo unspecified) | 68.1 | –
COc1ccc(C(=O)C2=C(O)C(=O)N(CCc3c[nH]c4ccccc34)C2c2ccc(C(C)(C)C)cc2)cc1 (stereo unspecified) | 94.5 | –
CCCCc1ccc(C2C(C(=O)c3ccc(OC)cc3)=C(O)C(=O)N2CCc2c[nH]c3ccccc23)cc1 (stereo unspecified) | 43.9 | –
COc1ccc(C(=O)C2=C(O)C(=O)N(CCc3c[nH]c4ccccc34)C2c2ccc(CC(C)C)cc2)cc1 (stereo unspecified) | 31.9 | –
COc1ccc(C(=O)C2=C(O)C(=O)N(CCc3c[nH]c4ccccc34)C2c2ccc(-c3ccccc3)cc2)cc1 (stereo unspecified) | 43.1 | –
COc1ccc(C(=O)C2=C(O)C(=O)N(CCc3c[nH]c4ccccc34)C2c2ccc3ccccc3c2)cc1 (stereo unspecified) | 85.5 | –
COc1ccc(C(=O)C2=C(O)C(=O)N(CCc3c[nH]c4ccccc34)C2c2ccc(F)cc2Br)cc1 (stereo unspecified) | 110 | –
CCCCCC1C(C(=O)c2ccc(OC)cc2)=C(O)C(=O)N1CCc1c[nH]c2ccccc12 (stereo unspecified) | 111 | –
CC(C)Cc1ccc(C2C(C(=O)c3ccc(Cl)cc3)=C(O)C(=O)N2CCc2c[nH]c3ccccc23)cc1 (stereo unspecified) | 41 | –
CC(C)Cc1ccc(C2C(C(=O)c3ccc(F)cc3F)=C(O)C(=O)N2CCc2c[nH]c3ccccc23)cc1 (stereo unspecified) | 175 | –
CCc1ccc(C2C(C(=O)c3cccc4ccccc34)=C(O)C(=O)N2CCc2c[nH]c3ccccc23)cc1 (stereo unspecified) | 80 | –
CC[C@H](C)[C@H](N)C(=O)NS(=O)(=O)OC[C@H]1O[C@@H](c2nc(-c3ccccc3)ns2)[C@H](O)[C@@H]1O | – | IC50 [2]: > 20 µM; IC50 [3]: 200 µM; IC50 [4]: 1 µM
CC(C)C[C@H](N)C(=O)NS(=O)(=O)OC[C@H]1O[C@@H](c2nc(-c3ccc(Oc4ccccc4)cc3)ns2)[C@H](O)[C@@H]1O | – | IC50 [2]: 0.054 µM; IC50 [3]: 0.6 µM; IC50 [4]: 0.0016 µM
CC(C)C[C@H](N)C(=O)NS(=O)(=O)OC[C@H]1O[C@@H](c2nc(CCc3cccc(Oc4ccccc4)c3)ns2)[C@H](O)[C@@H]1O | – | IC50 [2]: 0.1 µM; IC50 [3]: 1.15 µM; IC50 [4]: 0.006 µM
CC(C)C[C@H](N)C(=O)NS(=O)(=O)OC[C@H]1O[C@@H](c2nc(CCc3ccccc3)ns2)[C@H](O)[C@@H]1O | – | IC50 [2]: 0.09 µM; IC50 [3]: 0.73 µM; IC50 [4]: < 0.002 µM
CC[C@H](C)[C@H](N)C(=O)NS(=O)(=O)OCc1oc(-c2nc(-c3ccccc3)cs2)c(O)c1O | – | IC50 [3]: 0.6 µM; IC50 [4]: 0.0016 µM
CC[C@H](C)[C@H](N)C(=O)NS(=O)(=O)CC(=O)O[C@H]1CC[C@H]2C(C(N)=O)=CN(C)C[C@@H]12 | – | IC50 [2]: 0.42 µM
CC[C@H](C)[C@H](N)C(=O)NS(=O)(=O)CC(=O)N[C@]1(C(=O)OC)[C@@H]2CN(C)C=C(C(N)=O)[C@@H]2C[C@@H]1O | – | IC50 [2]: 186 µM

From ChEMBL document CHEMBL1938385, “Identification of Trypanosoma brucei leucyl-tRNA synthetase inhibitors by pharmacophore- and docking-based virtual screening and synthesis” (Bioorg Med Chem, 2012)
